# Xi reactivation – X-chromosome reactivation activator | XiGFP mouse fibroblasts, % GFP-positive cells imaging, 3 d; cells co-treated with 5-aza-dC sensitizer; scaled so ellipticine positive control = 100% | activation, % at 7.58 µM | 0.055% of 360,000 active;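 active = mean normalized replicate activation at least 10% and every replicate at or above 10%; inconclusive = only one of the two criteria met; inactive = mean below 10% and not all replicates reach 10%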;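 also: 0% = median of on-plate neutral control wells and 100% = ellipticine 6 µM median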
#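 System: XiGFP fibroblasts, SV40-immortalized. Medium: DMEM plus 5-aza-dC sensitizer. Doses: single point. Timing: 3 d treatment, 15 min room-temperature fixation. Control set: ellipticine 6 µM.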
# E-selectin induc – E-selectin induction on HUVECs; P16581; HUVEC E-selectin immunofluorescence imaging; normalized: neutral wells 0, TNF-alpha wells 100; activation, % at 7.58 µM; 0.37% of 260,000 active; AID 686992;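 active = mean E-selectin-positive cell signal at least 10% of the positive control, reached in at least 60% of replicates, without over 20% cell loss; inconclusive = no rule given, readout overlaps actives, possibly toxicity-flagged; inactive = the rest, including those meeting only one limit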
#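 Test system – human umbilical vein endothelial cells (HUVEC), E-selectin induction · Input – 3,000 HUVEC seeded per well · Buffer or medium – EGM-2, gelatin · Compound dosing – single-point compound dose · Detection – immunofluorescence imaging · Measure – percent E-selectin-positive cells · Controls – TNF-alpha high, DMSO low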
# Ecoli rRNA inh – selective bacterial rRNA inhibition in E. coli. E. coli WT GFP vs humanized-ribosome RFP mutants, fluorescence, 24 h; hits give low values; DMSO median 0, no signal -100. GFP signal change (wild-type ribosome), % (test concentration not listed). 1.6% of 350,000 active. AID 720706;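 active = significant combined selectivity score with lowered wild-type GFP, culture density cut under 30%, mutant RFP and density less affected; inactive = any of these conditions unmet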
# RAD52 inh – blocks human RAD52 DNA annealing. P43351. recombinant RAD52 DNA annealing, FRET fluorescence. inhibition, % at 18.7 µM. 0.46% of 360,000 active;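 active = every replicate showing at least 50% inhibition; inconclusive = mean inhibition at least 50% but not in every replicate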
# Target sequence (P43351 whole entry, looked up): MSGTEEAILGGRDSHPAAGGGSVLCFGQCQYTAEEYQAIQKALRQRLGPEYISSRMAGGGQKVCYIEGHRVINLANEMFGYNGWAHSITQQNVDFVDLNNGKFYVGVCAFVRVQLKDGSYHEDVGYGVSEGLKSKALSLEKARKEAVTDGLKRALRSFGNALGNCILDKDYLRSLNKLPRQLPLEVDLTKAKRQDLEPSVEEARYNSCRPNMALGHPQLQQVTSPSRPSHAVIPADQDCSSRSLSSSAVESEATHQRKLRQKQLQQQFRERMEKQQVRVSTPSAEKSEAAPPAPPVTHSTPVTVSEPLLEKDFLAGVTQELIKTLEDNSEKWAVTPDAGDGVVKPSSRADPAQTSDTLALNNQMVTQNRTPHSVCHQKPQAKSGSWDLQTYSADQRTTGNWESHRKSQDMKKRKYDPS
# RAD54 inh – inhibitors of human RAD54 branch migration | Q92698 | inhibition, % at 10.4 µM | 0.14% of 360,000 active | RAD54 Holliday junction branch migration, FAM/BHQ fluorescence | AID 602329;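 active = mean normalized replicate activity at least 40 and at least half of replicates scoring 40 or more; inconclusive = only one of the two criteria met; inactive = mean below 40 and under half of replicates reaching 40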;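 also: 0% = median of neutral control wells and 100% = median of positive control wells; inhibitors cause a drop in the FAM fluorescence signal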
# PglD DTNB – inhibitors of Campylobacter jejuni PglD acetyltransferase; AID 602405; purified PglD enzyme, DTNB colorimetric CoA detection; inhibition, % at 12.5 µM; 0.098% of 360,000 active; in the data active = inhibition above about 16%, passing the limit was not always enough; inconclusive = no clear call, values can overlap the other calls
# * hit, by the source's call; i = inactive; ? = inconclusive; · = no result given. In the library only some 2% were active in any assay of this set; here they are far more common.
SMILES,Xi reactivation,E-selectin induc,Ecoli rRNA inh,RAD52 inh,RAD54 inh,PglD DTNB
O=C(C=C=Nc1ccccc1)C(=O)N=C=Cc1ccccc1,-0.2,14.4,-30.7*,-168.4,·,-0.8
C=CCc1cc(OC)ccc1OCCN(C)Cc1ccccc1,8.2,0.1,-29.8*,-11.9,·,·
O=C(N[C@@H]1CC[C@H](CCNC(=O)C2CCOCC2)O[C@@H]1CO)c1ccncc1,0.1,0.6,3.0,12.6,5.9,4.8
COc1ccc(S(=O)(=O)N2CCOC2CNC(=O)C(=O)NCCc2c[nH]c3ccccc23)cc1C (stereo unspecified),0.0,0.0,-14.6*,-13.7,2.5,-1.7
O=C(C1CCCCC1)N1CC[C@@H]2[C@H](CO)Nc3ccc(C#Cc4ccc(F)cc4)cc3[C@@H]21,0.0,22.4,-2.9,-7.5,5.2,0.7
CNC(=O)C1CC(=O)N(Cc2ccc3c(c2)OCO3)C(=Nc2ccc(OC)cc2)S1 (stereo unspecified),·,·,·,·,-1.7,2.2
Cc1ccc(C(=O)c2oc3ccccc3c2NC(=O)c2cc(-c3cc(C)ccc3O)n[nH]2)cc1,9.3,6.2,1.7,-11.3,-3.6,-9.5
CCNC(=O)C[C@@H]1CC[C@@H]2[C@@H](COc3ccc(NC(=O)Nc4cccc(OC)c4)cc3C(=O)N2C)O1,0.3,76.2*,-0.1,·,-3.3,-0.1
C[C@@H]1CCCCO[C@H](CN(C)Cc2ccccc2)[C@H](C)CN([C@@H](C)CO)C(=O)c2cc(NS(=O)(=O)c3ccc(Cl)cc3)ccc2O1,-0.1,·,-29.4,54.4*,0.0,2.4
Cc1cc(OCC(=O)N(C)Cc2ccccc2)ccc1Br,0.1,·,-25.6,-10.6,2.9,0.1
O=C(NC1CCCc2c1cnn2-c1ccc(F)cc1F)c1ccccc1N1CCOCC1 (stereo unspecified),-0.2,0.1,-29.4*,4.6,10.2,-7.7
CCOC(=O)c1sc(=S)n(C)c1NC(=O)c1ccccc1,·,·,·,·,-2.4,14.1
O=C(NC(=S)Nc1ccccn1)c1cncc(Br)c1,0.0,26.0*,4.3,-11.4,·,·
Cc1ccc(S(=O)(=O)Nc2ccc3c(c2)C(=O)N([C@H](C)CO)C[C@H](C)[C@H](CN(C)S(=O)(=O)c2c(C)noc2C)O3)cc1,-0.2,-0.3,2.9,2.2,2.9,5.5
O=C(CN(Cc1ccc(F)cc1)C(=O)CNS(=O)(=O)c1ccc(F)cc1)NCc1ccco1,0.4,30.1*,-0.9,-8.2,-1.0,1.0
Cc1ccc(CS(=O)Cc2ccc(C(=O)NCCc3ccccc3)o2)cc1 (stereo unspecified),0.9,0.1,-22.1*,0.1,-7.0,9.5
COc1cccc(CN(C(=O)/C=C/c2ccc(Cl)cc2)C2CCS(=O)(=O)C2)c1 (stereo unspecified),0.1,0.1,-35.9*,-4.1,·,·
COc1ccc2cc(CN(Cc3cccnc3)Cc3nnnn3Cc3ccccc3)c(=O)[nH]c2c1,·,·,-27.8*,-9.0,·,·
Cc1ccc(C(=O)NCc2ccccn2)cc1NC1=NC2CS(=O)(=O)CC2S1 (stereo unspecified),22.4*,2.0,9.9,-7.8,-4.1,2.1
CN1C(=O)c2cc(NC(=O)Nc3ccc(F)cc3)ccc2OC[C@H]2O[C@@H](CC(=O)NC3CCC3)CC[C@@H]21,0.4,0.1,3.8,-6.3,-6.3,2.3
CN(C)CC#Cc1ccc([C@H]2[C@@H](CO)N3C(=O)CN(C(=O)c4cccc(F)c4)C[C@H]23)cc1,0.4,0.4,2.6,-12.3,·,·
N#Cc1ccc(-c2ccc([C@@H]3[C@@H](CO)N4C(=O)CN(C(=O)C5CCCCC5)C[C@H]34)cc2)cc1,0.0,-0.1,-1.3,-7.6,·,·
CN(CCOc1ccccc1Cl)Cc1ccccc1,0.0,·,-6.9,-9.1,5.9,-2.8
CS(=O)(=O)NCCNc1cc(Cl)ccc1[N+](=O)[O-],0.0,95.1*,3.8,-61.7,1.3,0.2
COc1ccccc1-c1cnc2c(c1)C(=O)N([C@H](C)CO)C[C@H](C)[C@H](CN(C)C(=O)c1ccccc1)O2,-0.3,0.0,-2.6,3.8,-11.3,-0.9
SMILES,Xi reactivation,E-selectin induc,Ecoli rRNA inh,RAD52 inh,RAD54 inh,PglD DTNB
COc1ccc(-n2cccc2/C=C2\C(=N)N3N=C(c4ccco4)SC3=NC2=O)cc1,0.0,0.4,-22.8*,-132.6,·,·
CN(CCOc1ccc(Cl)c(Cl)c1)Cc1ccccc1,0.0,·,-29.5*,-5.9,2.2,4.3
NC(=S)N/N=C/c1ccc(-c2cc(Cl)ccc2Cl)o1,·,·,-21.4*,-21.9,4.7,1.3
O=[N+]([O-])c1cccc(N=NNc2cccc([N+](=O)[O-])c2)c1,0.2,-0.5,-27.1*,-1.7,-5.5,-4.1
O=c1c2cc(F)ccc2[nH]c(=S)n1Cc1ccc(F)cc1,0.0,0.1,-31.5,-21.7,0.9,4.6
CC(=O)c1ccc(N(C(=O)CNC(=O)c2ccco2)C(C(=O)NC2CCCC2)c2ccc(C)o2)cc1 (stereo unspecified),0.3,33.3*,1.0,-10.4,2.2,-2.0
C/C(=N\NC(=O)c1cc(-c2ccc(C)s2)[nH]n1)c1ccco1,0.0,-0.1,-35.4*,-36.6,·,·
C[C@@H]1CN([C@@H](C)CO)C(=O)Cc2cc(NC(=O)CCCCCC(=O)Nc3ccccc3N)ccc2O[C@H]1CN(C)C,0.0,-3.3,4.0,12.5,-14.2,21.1*
C[C@@H]1CN([C@H](C)CO)C(=O)c2cc(NC(=O)Cc3ccccc3)ccc2O[C@H]1CN(C)C(=O)NC1CCCCC1,0.3,70.9*,0.1,8.6,-2.5,-1.2
C/C(=N\NC(=O)c1cc(O)ccc1O)c1cccc(NC(=O)c2ccc(Cl)cc2)c1,-0.1,-0.4,-25.8*,-5.9,2.5,-1.3
CC(C)NC(=O)N(C)C[C@@H]1Oc2ccc(NS(=O)(=O)c3cccs3)cc2C(=O)N([C@H](C)CO)C[C@@H]1C,-0.9,8.3,-0.8,·,·,·
C[C@H]1CN([C@@H](C)CO)C(=O)Cc2cc(NC(=O)CCCCCC(=O)Nc3ccccc3N)ccc2O[C@H]1CN(C)Cc1ccc(Oc2ccccc2)cc1,-0.7,-5.9,-4.2,9.5,0.6,-3.0
O=C(/C=C/c1ccccc1)NC1CC2CCC1C2 (stereo unspecified),0.1,·,·,·,·,·
COc1ccc2c(c1)c1ncn(CCN3CCNCC3)c(=O)c1n2C,·,·,-7.2,22.0,·,·
CCCN(CC(=O)Nc1ccccc1C)C(=O)c1cccc(S(=O)(=O)N2CCc3ccccc3C2)c1,0.4,·,-21.4*,-12.7,0.0,-4.9
COC(=O)[C@@]1(Cc2ccccc2CN=[N+]=[N-])COC(c2ccc(OCCCO)cc2)=N1,·,·,·,-3.4,2.5,-0.1
COc1ccc(/C=N/NC(=O)c2cccnc2)cc1CN1CCc2cc(OC)c(OC)cc2C1C (stereo unspecified),0.0,·,-2.4,1.3,·,·

# Screening data: PubChem BioAssay, Broad Institute
